# Most compounds without a hit are left out; they make up all but 3.7% or so of the library.
# EP2 antag: blocks the human prostaglandin E2 receptor EP2; P43116; C6 glioma cells expressing human EP2, cAMP TR-FRET; cells stimulated with saturating PGE2; inhibition, % at 25 µM; 0.52% of 260,000 active; AID 1422;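 active means percent inhibition above 40 after rounding to a whole number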;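 further: rat C6 glioma host cells with rolipram phosphodiesterase inhibitor present; the protocol text gives 20 µM as final concentration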
# EP2 mod: modulators of human EP2 prostaglandin E2 receptor. P43116. EP2-expressing cells, cAMP HTRF FRET, PGE2 co-stimulation. induction, % at 25 µM. 0.83% of 260,000 active. AID 940;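 active means compounds whose cAMP rise, as percent of the full-agonist control response, exceeds 60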;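 further: rat C6 glioma line stably carrying human EP2 under a CMV promoter; the protocol text gives 20 µM as final concentration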
# OX1R antag-1: OX1R (human) antagonism. 1.8% of 330,000 active. OX1R-expressing cells, FRET antagonist read-out. inhibition, % at 6.6 µM. O43613; in the data active means inhibition mostly above about 38%, no sharp cut-off; inactive means mostly below about 40%
# CHO parental Ca: counter-screen for OX1R antagonists: effect in parental CHO cells; parental CHO-K1, ATP-induced calcium, Fluo-8 fluorescence; inhibition, % at 5.6 µM; 0.63% of 330,000 active; AID 463079;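 active means inhibition above that plate's mean sample inhibition plus 3 SD, cut at about 26% in these data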
#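 Assay system – parental CHO cells · Reagent – ATP stimulus · Detection – intracellular calcium via Fluo-8 no-wash fluorescent dye · Evaluation – percent inhibition of ATP-evoked calcium rise, normalized to controls · Controls – ATP wells versus no-ATP DMSO wells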
# GPR7 antagonist: blocks human GPR7 receptor signaling. inhibition, % at 4.4 µM. GPR7-expressing cells, fluorescence antagonist assay. 1.1% of 290,000 active; in the data active means inhibition above about 16%, passing the limit was not always enough;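 further: cells stimulated with the agonist NPW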
# Target sequence (P48145 whole entry, looked up): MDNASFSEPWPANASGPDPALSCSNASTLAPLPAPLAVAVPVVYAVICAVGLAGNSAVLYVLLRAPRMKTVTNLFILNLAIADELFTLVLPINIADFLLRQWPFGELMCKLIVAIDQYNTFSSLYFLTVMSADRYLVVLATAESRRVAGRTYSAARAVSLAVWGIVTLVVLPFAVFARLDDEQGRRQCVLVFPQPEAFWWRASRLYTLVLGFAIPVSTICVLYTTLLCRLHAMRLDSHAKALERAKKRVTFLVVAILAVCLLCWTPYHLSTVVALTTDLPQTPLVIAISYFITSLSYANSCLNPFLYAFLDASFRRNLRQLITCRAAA
# OX1R antag-2: human HCRTR1 antagonism | O43613 | CHO/OX1R cells, Fluo-8 calcium fluorescence, orexin A | inhibition, % at 5 µM | 0.43% of 330,000 active | AID 434989;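 active means inhibition above its plate's threshold, mean inhibition of all tested compounds on the plate plus 3 SD, cut at about 37% in these data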
# Hits are given with their value; i = inactive; nt = no result shown.
SMILES,EP2 antag,EP2 mod,OX1R antag-1,CHO parental Ca,GPR7 antagonist,OX1R antag-2
O=S(=O)(NCCOCC(F)(F)F)c1ccc2oc3ccccc3c2c1,i,i,i,59,i,56
COC(=O)c1cc(-c2ccc(C=C3C(=O)OC4(CCCC4)OC3=O)o2)ccc1Cl,88,i,nt,nt,nt,nt
Cc1cc(/C=C2\C(=N)N3N=C(CC(=O)N4CCOCC4)SC3=NC2=O)c(C)n1-c1ccccc1,nt,nt,i,i,i,i
COc1ccccc1NS(=O)(=O)c1ccc(C(=O)NCC(c2ccccc2OC)N(C)C)cc1 (centres undefined),nt,nt,nt,nt,i,nt
COc1cc(/C=C2/SC(=S)N(Cc3ccccc3)C2=O)cc(Cl)c1O,nt,nt,i,67,89,95
Cc1ccc(C(=O)NC2CCCc3c2cnn3-c2ccc(F)cc2F)cn1 (centres undefined),nt,nt,i,38,i,i
Cc1cc(C(=O)CSc2nc3ccccc3o2)c(C)n1CC1CCCO1 (centres undefined),i,i,i,i,i,39
COc1ccc2[nH]c3c(c2c1)CCN1C(=O)N([C@@H](C)C(=O)NCc2ccccc2)C(=O)[C@]31C,nt,nt,i,i,i,i
COc1ccc(S(=O)(=O)N(C)c2ccc(C(=O)NCc3ccco3)cc2)cc1OC,nt,nt,i,i,i,i
Cc1nn(C)cc1/C=N/NC(=O)c1ccco1,i,i,i,i,i,i
OC(CNCc1ccccc1F)COc1cccc2ccccc12 (centres undefined),nt,nt,i,i,i,i
CCN1CCN(Cc2nc3ccc([N+](=O)[O-])cc3c(=O)n2-c2ccc(OC)cc2OC)CC1,nt,nt,34,i,i,i
Cc1occc1-c1nc(-c2ccccn2)no1,i,i,i,i,i,i
COc1cccc(NC(=O)c2nc(SC)ncc2Cl)c1,nt,nt,i,i,i,i
O=C(OCC#CCSc1nnc(-c2ccccc2)o1)c1cccs1,i,i,i,i,i,i
C[C@H]1COC(=O)[C@H](CC(=O)OC(C)(C)C)C/C=C\C[C@@H](CC(=O)NCCO)C(=O)N1,nt,nt,i,i,nt,i
Nc1ccccc1O,nt,nt,32,i,nt,i
CCOCCCn1c(=N)c(C(=O)NCc2ccc3c(c2)OCO3)cc2c(=O)n3cccc(C)c3nc21,i,i,42,i,i,i
CCc1ccc(CNC(=O)c2cc3c(C)nc4ccccc4c3o2)cc1,i,i,79,46,i,i
Cc1cccc(-c2nnc(NC(=O)c3ccc(N4C(=O)CCC4=O)cc3)s2)c1,i,i,i,i,i,i
COc1ccc(-c2csc(NC(=O)c3ccco3)n2)cc1,i,i,i,i,i,i
COc1cc(-c2cc(C(=O)Nc3cc(S(=O)(=O)N4CCOCC4)ccc3O)c3ccccc3n2)cc(OC)c1OC,nt,nt,i,i,nt,i
O=C(O)c1cccc(N=Nc2c(S(=O)(=O)O)ccc3c2C(=O)c2ccccc2C3=O)c1O,46.1,i,nt,nt,nt,nt
CC(=O)O/N=C1\C(=O)N(Cc2ccc(C)cc2)c2ccccc21,i,63,nt,nt,i,nt
COc1ccc(S(=O)(=O)N(CCO)Cc2cc3cc4c(cc3[nH]c2=O)OCCO4)cc1,i,i,nt,nt,nt,nt
SMILES,EP2 antag,EP2 mod,OX1R antag-1,CHO parental Ca,GPR7 antagonist,OX1R antag-2
COc1ccc(C(=O)OCC(=O)NCCCc2ccccc2)c(OC)c1,nt,nt,i,i,i,i
COc1ccc(C(CC(=O)N2CCCC2)c2c(OC)cc(OC)c3c(-c4ccccc4)cc(=O)oc23)cc1 (centres undefined),i,i,i,i,nt,i
Cc1cc2c(C)cc(=O)oc2c2c1NCCC2,i,i,i,i,i,i
O=C(Nc1ccccc1F)c1ccc2snnc2c1,nt,nt,71,i,i,i
CNS(=O)(=O)c1ccc(CCC(=O)N2CCOCC2)cc1,nt,nt,i,i,i,i
COc1cccc(C2CC(=O)C3=C(C2)Nc2ccccc2N(C(=O)CCC(=O)O)C3c2ccc(F)cc2)c1 (centres undefined),i,i,i,99,i,i
CC(C)COC(=O)CCNc1n[nH]c(=O)[nH]c1=O,i,i,i,i,i,i
COc1ccc(/C=C/C(=O)NC(=S)Nc2ccc(S(=O)(=O)Nc3cc(OC)ncn3)cc2)cc1,63.9,i,nt,nt,i,nt
CN(C)/C=C/c1[nH]c(=O)[nH]c(=O)c1[N+](=O)[O-],i,i,i,i,i,i
CCOC(=O)c1c(C)oc2c1c(CN1CCN(C(=O)OCC)CC1)c(O)c1ccccc12,i,i,70,i,i,i
COc1ccc(-n2sc3ccc(F)cc3c2=O)cc1,nt,nt,i,65,nt,i
CC(C)(C)NC(=O)C1CC(=O)N(CCc2ccc(F)cc2)C1 (centres undefined),nt,nt,i,i,i,i
Cc1sc(NC(=O)c2ccco2)c(C(c2cccnc2)N2CCC(C)CC2)c1C (centres undefined),i,i,i,i,20,i
Cc1ncc2c(n1)-c1cc(F)ccc1SC2,nt,nt,i,i,i,i
NC(=O)COc1c(-c2ccc(Br)o2)oc2ccccc2c1=O,nt,nt,72,i,i,i
CCn1c2ccccc2c2cc(NC(=O)CSc3nnc(-c4ccc(OC)cc4)n3N)ccc21,i,i,49.6,i,i,i
O=C(Nc1ccc(Cl)cc1)c1ccc2nsnc2c1,i,i,i,i,i,i
c1ccc2c(c1)oc1c(Nc3ccc4c(c3)OCCO4)ncnc12,i,i,71.8,i,i,i
CCOC(=O)c1c(-c2ccccc2)oc2ccc(OCC(=O)O)cc12,i,68,i,i,i,i
O=C(COC(=O)COc1ccccc1)Nc1cccc([N+](=O)[O-])c1,i,i,i,i,i,i
O=[N+]([O-])c1ccc(NCCNCCOc2nonc2-c2ccccc2)c([N+](=O)[O-])c1,i,i,43,i,i,i
CN(C)/C=N/c1nc(-c2ccc3ccccc3c2)cs1,nt,nt,i,i,i,i
N#Cc1c(=O)c2nc(NCc3ccccc3)ncc2n2ccccc12,i,i,62.1,i,i,i
COc1ccc(CNC(=O)c2cc3c(C)nc4ccccc4c3o2)c(OC)c1,i,i,56,57,i,i
C/C(N[O-])=C(\C)[N+]([O-])=[Co].CC(=N\[O-])/C(C)=N/[O-].O[C@@H]1[CH-]CCCC1.c1ccncc1,43,i,nt,nt,nt,nt
CCN(CC)C(=O)c1ccc(Cn2cc([N+](=O)[O-])cn2)o1,i,i,i,i,i,i
Nc1nc(-c2ccccc2)nc2sc3c(c12)CCCC3,i,i,68,i,i,i
CCOC(=O)c1ccc(NC(=S)N2CCSC2c2ccc(Br)cc2)cc1 (centres undefined),i,i,i,46,i,55
CC(C)=CCC12Oc3cc(O)ccc3C1(O)Oc1cc3c(c(O)c1C2=O)C=CC(C)(C)O3 (centres undefined),i,nt,i,44,nt,i
CCc1nonc1NC(=O)c1oc2ccc(F)cc2c1C,nt,nt,i,i,i,i
